# A selection: hits, their analogues and other compounds. The true share with any hit is near 2.4%.
# Rad51 HR inh – Rad51 (human) homologous recombination inhibition; Q06609; hRad51 DNA strand exchange, fluorescence dequenching; inhibition, % at 10 µM; actives 0.085% (n = 200,000); AID 1385;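 active means inhibition above 40% at the single screening dose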;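 further: 0% = DMSO control wells and 100% = blanks with heterologous ssDNA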
# Target sequence (Q06609 whole entry, looked up): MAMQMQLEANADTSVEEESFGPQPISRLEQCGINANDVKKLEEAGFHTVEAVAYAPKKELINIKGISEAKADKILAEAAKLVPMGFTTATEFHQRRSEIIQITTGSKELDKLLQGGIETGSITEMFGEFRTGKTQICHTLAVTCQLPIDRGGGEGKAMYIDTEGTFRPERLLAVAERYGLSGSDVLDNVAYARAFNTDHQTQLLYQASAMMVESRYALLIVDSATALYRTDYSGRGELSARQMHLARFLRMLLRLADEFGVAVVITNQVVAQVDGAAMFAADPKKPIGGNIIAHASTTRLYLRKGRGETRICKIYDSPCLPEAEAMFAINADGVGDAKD
#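 material = hRad51 filaments on single-stranded DNA | reagent = Donor/quencher-labelled 47-bp dsDNA substrate | compound = 10 µM final, single point | schedule = strand-exchange reaction 15 min at room temperature | measured by = fluorescein emission 520 nm, excitation 485 nm | read-out basis = % inhibition versus plate control and blank means | benchmarks = plate controls and plate blanks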
# Yeast growth inh – reduces growth of yeast BB579 in restrictive medium | AID 804 | inhibition, % at 10 µM | S. cerevisiae BB579 growth, OD615, 48 h | actives 0.51% (n = 140,000);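 active means inhibition above a set limit, 3 SD over the mean compound inhibition, cut at about 44% in these data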
#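 test system = yeast BB579 (DeaD) | buffer or medium = restrictive CSMM-D medium | doses = single compound dose of 10 µM, 0.25% DMSO final | times = 4 h preincubation and 48 h exposure at 30 °C | technique = culture absorbance at 615 nm | benchmarks = amphotericin B 10 µg/mL, positive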
# HMGR II inh – inhibitors of class II HMG-CoA reductase from Enterococcus faecalis; actives 0.41% (n = 190,000); purified E. faecalis HMGR, NADPH absorbance 340 nm kinetic; AID 1066; inhibition, % at 10 µM;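 active means inhibition above a set limit, the median over all tested compounds plus 3 SD, cut at about 9.5% in these data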;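 further: enzyme runs in reverse so mevalonate oxidation gives rising NADPH absorbance; 0% = complete reaction with DMSO and 100% = background rate lacking mevalonate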
# Yeast lifespan up – yeast lifespan extension | inhibition of the nicotinamide effect, % at 10 µM | actives 0.68% (n = 130,000) | S. cerevisiae growth with nicotinamide, OD615; deaD strain in restrictive glucose medium;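 active means inhibition above a set limit, placed 3 SD over the median of all compounds, cut at about 26% in these data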;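 further: 0% = nicotinamide-treated wells and 100% = cells grown without nicotinamide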
#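 assay system = DeaD-strain S. cerevisiae | measured by = absorbance at 615 nm | probe or stimulus = nicotinamide 1.5 mM | buffer or medium = CSMM-D glucose medium, restrictive | times = 48 h at 30 °C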
# Arbovirus inh – arbovirus infection inhibition; arbovirus infection cell-based antiviral screen; inhibition, % at 10 µM; actives 0.37% (n = 200,000); in the data active means inhibition above about 30%
# Measles CPE – protection of cells from measles virus. protection (pct of control), % at 4 µM. actives 1.5% (n = 140,000). Measles virus-infected cells, CPE protection, absorbance; in the data active means protection mostly above about 24%, no sharp cut-off; inactive means mostly below about 26%
# * hit, by the source's call; nt = not tested or not shown.
SMILES,Rad51 HR inh,Yeast growth inh,HMGR II inh,Yeast lifespan up,Arbovirus inh,Measles CPE
CSc1nc(/C=C2\C=Nc3ccccc32)c(O)n1C,-4,3,-4,-7,-9,18
CC(C)c1ccc2c(c1)C1(NN=C(c3ccccc3)S1)C(=O)N2 (configuration not stated),2,78*,0,nt,-34,6
CC1=C/C(=N\NC(=O)c2ccccc2)CC1,-6,-10,2,2,-3,12
CCc1nc2ccccc2c(=O)n1NC(=O)c1c(O)c2ccccc2n(CC)c1=O,-62,nt,-4,nt,10,nt
COCCn1c(=NC(=O)CSC(C)=O)sc2cc(F)ccc21,83*,-20,-1,-4,0,18
Cc1ccc(N/N=C(\C#N)C(N)=S)c(C)c1,nt,95*,7,-4,29,3
CCOC(=O)C1=C(N)OC2=C(C(=O)CCC2)C1c1ccc(C)s1 (configuration not stated),7,-26,-6,7,1,24
COc1ccc(-n2nc3c(c2NC(=O)c2ccc(S(=O)(=O)N4CCOCC4)cc2)CS(=O)C3)cc1 (configuration not stated),-4,nt,-2,nt,1,nt
O=C(Nc1ccccc1C(=O)Nc1ccc2c(c1)OCO2)c1ccco1,-2,-49,4,-9,-9,25*
Cc1cccc(NC(=O)C(=O)NCc2ccc3c(c2)OCO3)c1C,5,nt,10*,nt,-3,nt
COC(=O)c1cc(=O)n(-c2ccc(F)cc2)c(=Nc2ccc(F)cc2)s1,-1,-32,11*,29*,-31,4
OCCNCc1cc(Br)ccc1OCc1ccccc1,-7,-5,-4,-4,7,32*
CCOC(=O)c1sc(N2N=C(C)/C(=C\c3ccc(OCC(=O)OC)cc3)C2=O)nc1C,nt,-48,0,3,3,9
CC(C)C(C(=O)O)N1C(=O)/C(=C/C=C/c2ccco2)SC1=S (configuration not stated),-43,-11,11*,20,-5,1
CCOC(=O)c1c(C)[nH]c(C)c1C(=O)CSc1nncs1,-5,nt,10*,nt,4,nt
O=C(NCc1ccccc1)NC1(C(=O)N2CCN(c3ccccc3)CC2)CCCCC1,-11,-36,-4,-2,-5,20
CCCCN=C(NNc1ccc(Br)cc1)C(=O)OCC,-3,97*,-12,-13,-35,5
COc1ccccc1Nc1nnc(C)c(=O)[nH]1,9,-4,-3,13,7,17
COc1cc(NC(=O)Cc2cccs2)cc(OC)c1,0,-22,0,-9,-7,34*
CC1(C)CC2CC(C)(CN2C(=S)NC(=O)c2ccccc2Cl)C1 (configuration not stated),1,-37,-5,29*,-17,9
CC(C)c1ccc2c(c1)C(c1ccc(N3CCOCC3)cc1)=NNC(c1cccs1)=N2,-2,-34,-3,1,-2,15
Cc1c(/C=C/C(=O)c2ccc(O)cc2)cnn1C,-2,-7,-2,-3,4,42*
O=C(NCCCN1CCN(Cc2ccccc2)CC1)c1nnc(Cc2c(F)cccc2Cl)o1,-1,-12,-2,-13,8,39*
COC(=O)CC1=NN(c2ccccc2)C(=O)/C1=C\c1ccc(OC)cc1,0,-38,4,53*,-4,20
O=C(c1cccc(S(=O)(=O)N2CCc3ccccc3C2)c1)N1CCN(c2ccc(O)cc2)CC1,12,-43,0,0,-27,13
SMILES,Rad51 HR inh,Yeast growth inh,HMGR II inh,Yeast lifespan up,Arbovirus inh,Measles CPE
CCCOC(=O)c1ccc(Oc2cn[nH]c2-c2ccc(OC)cc2O)cc1,nt,69*,-3,-7,-25,15
Cc1cc(C(=O)COC(=O)c2ccc[nH]c2=O)c(C)n1-c1ccc(F)cc1,-4,54*,4,17,1,8
CCOc1cc(C(=O)OCC(=O)Nc2c(C)cccc2C)ccc1OCC(=O)N1CCOCC1,8,-30,-1,4,4,33*
c1ccc(NC2=Nc3cccc4cccc2c34)cc1,-20,nt,-4,nt,5,nt
CC(C)(C)NS(=O)(=O)c1ccc(/C=C/C(=O)O)cc1,nt,nt,-1,nt,2,nt
COc1ccc(-c2cc(-c3ccccc3O)[nH]n2)cc1OC,1,-58,1,-22,26,9
O=C(COC(=O)Cc1ccccc1F)Nc1ccc(F)cc1F,8,nt,-3,nt,1,nt
O=C(c1cc(-c2ccccc2)nc2ccccc12)N1N=C(C(F)F)CC1(O)C(F)F (configuration not stated),2,-12,-2,-7,13,14
O=C(CCc1nc2ccccc2[nH]c1=O)OCC(=O)c1ccc(Cl)cc1,5,0,-4,nt,4,36*
CC1(CCc2ccccc2)NC(=S)N(c2ccccc2)N1 (configuration not stated),7,96*,-5,-8,-34,5
COc1ccc(N(CC(=O)O)S(=O)(=O)c2ccc(OC)c(OC)c2)cc1,2,-23,2,29*,-3,11
CC(C)CC(=O)NCCCN1CCN(CCCNC(=O)CC(C)C)CC1,1,-6,-7,nt,2,25
C=CCn1c(=O)c(C(=O)NCCc2ccccc2)c(O)c2ccccc21,-17,-79,2,29*,-28,9
CNC(=O)COC(=O)COc1ccc2c(C)cc(=O)oc2c1,1,nt,-2,nt,0,nt
OCc1ccnc2c(O)cccc12,2,54*,-2,-14,-20,3
COc1ccc(N2CCN(C(=O)c3ccccc3Br)CC2)c([N+](=O)[O-])c1,-1,nt,1,nt,-7,nt
CC1=[N+]([O-])C(C)(C)N(O)C1(C)C,16,nt,nt,nt,nt,nt
O=C1c2ccccc2NC(c2ccc(Cl)cc2Cl)N1Cc1ccccc1 (configuration not stated),-6,-62,0,1,0,14
COc1ccc(Cn2c(C)c(C)c(C#N)c2NC(=O)Nc2cccc(Cl)c2)cc1,-1,-20,-1,-4,79*,3
C=CCN(c1ccccc1Cl)S(=O)(=O)c1cccc(C(=O)NCCc2ccc(OC)cc2)c1,4,-50,-1,8,3,13
CCC1CCCCN1C(=O)c1cc(-c2ccc(Cl)c(Cl)c2)on1 (configuration not stated),-5,-20,-1,-9,4,6
C/C(=N\NC(=O)c1ccccc1)c1ccc(NC(=O)c2cccs2)cc1,3,-25,-7,-6,26,3
CCCCNC(=O)COc1ccccc1C(=O)c1cc(C#N)c(=O)n(CCOC)c1,-9,-10,-5,-1,1,42*

# Assay outcomes as filed in PubChem BioAssay.
